The record followed here is ChEMBL document CHEMBL5096186, “Design, Synthesis, and Biological Evaluation of Novel Pyrimido[4,5-b]indole Derivatives Against Gram-Negative Multidrug-Resistant Pathogens” (J Med Chem, 2021).

Broadly, the MIC is the lowest concentration that inhibits growth of the organism. For orientation: inhibition means the relative decrease from the control value, in per cent. Usually IC50 stands for the point on the concentration scale where inhibition reaches its midpoint.

Series [1] deals with Staphylococcus epidermidis. Nature of the series: Antibacterial activity against methicillin-resistant Staphylococcus epidermidis strains 15 1 to 4 assessed as reduction in bacterial growth incubated for 18 to 20 hrs by CLSI based microdilution method. Conditions: time 18-20 hrs. The format is functional. In outline:
(§1)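 Broth microdilution per CLSI. Compounds dissolved in DMSO (levofloxacin and meropenem in water) as 64 μg/mL stock, then serial twofold dilutions in broth giving 64 to 0.008 μg/mL. […] Clinical isolates tested as several strains per group; racemic GP-1 served as positive control; values given as MIC ranges.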

Series [2] has as its system Escherichia coli. Nature of the series: Antibacterial activity against ESBL-producing Escherichia coli ATCC 35218 strains 15 1 to 3 assessed as reduction in bacterial growth incubated for 18 to 20 hrs by CLSI based microdilution method. The format is functional. Conditions: time 18-20 hrs. In a few lines: (§2)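 CLSI broth microdilution. Compounds in DMSO (levofloxacin and meropenem in water), serial twofold dilutions in broth, 64 to 0.008 μg/mL. […] Results reported as MIC ranges across strains.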
A general note: In broth dilution the organism is exposed to a series of concentrations in liquid medium.

The test system of series [3] is Staphylococcus epidermidis. Briefly: Antibacterial activity against methicillin-sensitive Staphylococcus epidermidis strains 15 1 to 4 assessed as reduction in bacterial growth incubated for 18 to 20 hrs by CLSI based microdilution method. The format is functional. The following applies: time 18-20 hrs. In a few lines: as §1
The test system of series [4] is Pseudomonas aeruginosa. Nature of the series: Antibacterial activity against multidrug resistant Pseudomonas aeruginosa strains 15 1 to 3 assessed as reduction in bacterial growth incubated for 18 to 20 hrs by CLSI based microdilution method. The format is functional. The following applies: time 18-20 hrs. In a few lines: as §1
Series [5] concerns Staphylococcus aureus. Briefly: Antibacterial activity against methicillin-resistant Staphylococcus aureus strains 15 1 to 4 assessed as reduction in bacterial growth incubated for 18 to 20 hrs by CLSI based microdilution method. The format is functional. The following applies: time 18-20 hrs. In a few lines:
as §1

Series [6] concerns Escherichia coli. Nature of the series: Antibacterial activity against Escherichia coli ATCC 35218 strains 15 1 to 3 assessed as reduction in bacterial growth incubated for 18 to 20 hrs by CLSI based microdilution method. Conditions: time 18-20 hrs. The format is functional. In outline:
as §2

Series [7] concerns Staphylococcus aureus. Nature of the series: Antibacterial activity against methicillin-sensitive Staphylococcus aureus strains 15 1 to 4 assessed as reduction in bacterial growth incubated for 18 to 20 hrs by CLSI based microdilution method. The format is functional. Conditions: time 18-20 hrs. In a few lines: as §1
Series [8] deals with Escherichia coli. Nature of the series: Antibacterial activity against ESBL-producing multidrug resistant Escherichia coli assessed as reduction in bacterial growth incubated for 18 to 20 hrs by CLSI based microdilution method. The format is functional. The following applies: time 18-20 hrs. In a few lines:
as §1

Series [9] relates to Klebsiella pneumoniae. Briefly: Antibacterial activity agains wild type Klebsiella pneumoniae ATCC BAA-1705 assessed as reduction in bacterial growth incubated for 18 to 20 hrs by CLSI based microdilution method. The format is functional. The following applies: time 18-20 hrs. In a few lines: as §2
Series [10] deals with Escherichia coli. Nature of the series: Antibacterial activity against multidrug resistant wild type Escherichia coli NCTC 13353 assessed as reduction in bacterial growth incubated for 18 to 20 hrs by CLSI based microdilution method. The format is functional. Conditions: time 18-20 hrs. In a few lines:
as §1

For series [11], the system named is Pseudomonas aeruginosa. Nature of the series: Antibacterial activity against IMP4-producing multidrug resistant Pseudomonas aeruginosa assessed as reduction in bacterial growth incubated for 18 to 20 hrs by CLSI based microdilution method. The format is functional. Conditions: time 18-20 hrs. In a few lines:
as §1

The test system of series [12] is Klebsiella pneumoniae. Nature of the series: Antibacterial activity against KPC2-producing multidrug resistant Klebsiella pneumoniae assessed as reduction in bacterial growth incubated for 18 to 20 hrs by CLSI based microdilution method. The format is functional. Conditions: time 18-20 hrs. In a few lines:
as §1

Series [13] deals with Acinetobacter baumannii. Briefly: Antibacterial activity agains OXA23-producing multidrug resistant Acinetobacter baumannii assessed as reduction in bacterial growth incubated for 18 to 20 hrs by CLSI based microdilution method. The format is functional. The following applies: time 18-20 hrs. In outline: as §1
Series [14] relates to Pseudomonas aeruginosa. Nature of the series: Antibacterial activity against wild type Pseudomonas aeruginosa ATCC 27853 assessed as reduction in bacterial growth incubated for 18 to 20 hrs by CLSI based microdilution method. The format is functional. The following applies: time 18-20 hrs. In outline: as §2
Series [15] concerns Klebsiella pneumoniae. Briefly: Antibacterial activity agains wild type Klebsiella pneumoniae ATCC BAA-2470 assessed as reduction in bacterial growth incubated for 18 to 20 hrs by CLSI based microdilution method. The format is functional. The following applies: time 18-20 hrs. In outline:
as §1

The subject of series [16] is Acinetobacter baumannii. Nature of the series: Antibacterial activity against wild type Acinetobacter baumannii NCTC 13304 assessed as reduction in bacterial growth incubated for 18 to 20 hrs by CLSI based microdilution method. Conditions: time 18-20 hrs. The format is functional. In a few lines:
as §1

Series [17] relates to Escherichia coli. Nature of the series: Antibacterial activity against multidrug resistant wild type Escherichia coli ATCC BAA-2340 assessed as reduction in bacterial growth incubated for 18 to 20 hrs by CLSI based microdilution method. The format is functional. Conditions: time 18-20 hrs. In a few lines:
as §1

Series [18] is described as follows: Metabolic stability in rat liver microsome assessed as elimination half life at 0.1 uM in presence of NADPH incubated upto 60 mins by LC-MS/MS analysis. The format is ADME. The following applies: liver microsomes, read-out: beta t1/2. In outline:
(§3)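 Compound at 0.1 μM final, in 0.01% DMSO with 0.005% BSA. Incubated with rat or human liver microsomes at 0.33 mg/mL in 0.1 M Tris-HCl, pH 7.4, with 5 mM MgCl₂ and 1 mM NADPH, at 37 °C. Samples at 0, 7, 17, 30 and 60 min quenched with cold methanol and analysed by LC-MS/MS. Half-life, Cl_int and MF% derived as previously described.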
Background: Liver microsomes are a subcellular fraction often used to study metabolism.

A short description of series [19]: Metabolic stability in rat liver microsome assessed as metabolic bioavailability at 0.1 uM in presence of NADPH incubated upto 60 mins by LC-MS/MS analysis. The format is ADME. The following applies: liver microsomes. In a few lines:
as §3

A short description of series [20]: Metabolic stability in human liver microsome assessed as elimination half life at 0.1 uM in presence of NADPH incubated upto 60 mins by LC-MS/MS analysis. The format is ADME. The following applies: liver microsomes, read-out: beta t1/2. In a few lines: as §3
For series [21], the target named is hERG (KCNH2) potassium channel (Homo sapiens, UniProt Q12809). Nature of the series: Inhibition of hERG potassium channel assessed as maximum inhibition rate at 40 uM at -80 mV holding potential incubated for 120 seconds by whole cell-automated voltage clamp analysis assay relative to control. The format is toxicity. The following applies: time 120 sec. In a few lines:
(§4)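 Automated whole-cell patch clamp, holding potential −80 mV. Voltage protocol applied every 20 s. Baseline set with external solution containing 0.1% DMSO and stabilised 3 min. Compound applied until steady state, at least 3 min, then washout. Maximum tested concentration 40 μM, or 3 μM for cisapride as positive control.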
Background: The hERG channel carries a current that helps repolarise heart muscle cells.

The nature of series [22]: Metabolic stability in human liver microsome assessed as metabolic bioavailability at 0.1 uM in presence of NADPH incubated upto 60 mins by LC-MS/MS analysis. The format is ADME. The following applies: liver microsomes. In outline: as §3
Series [23] is described as follows: Metabolic stability in human liver microsome assessed as intrinsic clearance at 0.1 uM in presence of NADPH incubated upto 60 mins by LC-MS/MS analysis. The format is ADME. Conditions: microsomes, 1 h. In outline: as §3
Series [24] addresses Voltage-gated inwardly rectifying potassium channel KCNH2 (Homo sapiens, UniProt Q12809). Briefly: Inhibition of hERG potassium channel assessed as […] at -80 mV holding potential incubated for 120 seconds by whole cell-automated voltage clamp analysis assay. The format is toxicity. In a few lines: as §4
Series [25] can be described thus: Metabolic stability in rat liver microsome assessed as intrinsic clearance at 0.1 uM in presence of NADPH incubated upto 60 mins by LC-MS/MS analysis. Conditions: microsomes, 1 h. The format is ADME. In outline: as §3

≈ marks a conversion by molar mass, not a printed value.

Chain of Voltage-gated inwardly rectifying potassium channel KCNH2 (Q12809 whole entry): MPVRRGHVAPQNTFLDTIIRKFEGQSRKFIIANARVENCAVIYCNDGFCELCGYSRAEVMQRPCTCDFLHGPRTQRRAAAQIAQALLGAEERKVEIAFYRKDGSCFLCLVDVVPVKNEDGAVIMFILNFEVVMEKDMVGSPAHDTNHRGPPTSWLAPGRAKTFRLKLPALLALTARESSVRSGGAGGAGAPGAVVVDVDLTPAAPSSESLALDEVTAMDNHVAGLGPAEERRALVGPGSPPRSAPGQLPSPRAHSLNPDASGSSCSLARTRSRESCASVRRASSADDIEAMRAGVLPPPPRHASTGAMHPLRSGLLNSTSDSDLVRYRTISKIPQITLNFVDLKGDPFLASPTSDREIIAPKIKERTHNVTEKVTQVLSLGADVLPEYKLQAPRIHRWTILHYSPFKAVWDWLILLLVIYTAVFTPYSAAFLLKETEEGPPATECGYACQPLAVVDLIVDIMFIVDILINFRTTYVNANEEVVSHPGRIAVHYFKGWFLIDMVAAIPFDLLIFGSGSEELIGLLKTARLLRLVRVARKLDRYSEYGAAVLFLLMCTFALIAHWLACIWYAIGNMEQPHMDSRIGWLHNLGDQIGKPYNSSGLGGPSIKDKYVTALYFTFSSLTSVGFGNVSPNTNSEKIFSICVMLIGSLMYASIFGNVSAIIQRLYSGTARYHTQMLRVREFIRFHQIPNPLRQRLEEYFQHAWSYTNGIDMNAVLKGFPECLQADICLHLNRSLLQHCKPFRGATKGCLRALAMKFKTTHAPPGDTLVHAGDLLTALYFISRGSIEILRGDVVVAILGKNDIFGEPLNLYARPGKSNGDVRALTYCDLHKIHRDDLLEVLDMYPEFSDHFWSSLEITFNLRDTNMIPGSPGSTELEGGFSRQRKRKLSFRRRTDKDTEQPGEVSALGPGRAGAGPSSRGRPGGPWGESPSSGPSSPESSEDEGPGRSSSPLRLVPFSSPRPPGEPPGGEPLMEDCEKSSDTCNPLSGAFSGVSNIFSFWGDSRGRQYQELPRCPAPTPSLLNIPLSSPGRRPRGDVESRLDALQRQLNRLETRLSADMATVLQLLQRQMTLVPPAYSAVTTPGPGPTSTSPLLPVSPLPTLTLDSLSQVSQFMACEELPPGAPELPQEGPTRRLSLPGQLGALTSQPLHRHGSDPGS
Chain of hERG (KCNH2) potassium channel (Q12809 whole entry): as above

With `CCC(CN)=C1CN(c2nc(Oc3ccc4c(c3)C(=O)NC4)nc3[nH]c4c(NC)cc(F)cc4c23)C1`, the MIC is 0.06 µg/mL (≈ 0.123 µM) in series [1]; 8 µg/mL (≈ 16.4 µM) in series [2]; 0.06 µg/mL (≈ 0.123 µM) in series [3]; 16 µg/mL (≈ 32.8 µM) in [4]; 0.5 µg/mL (≈ 1.03 µM) in series [5]; over 8 µg/mL in series [6]. The MIC in [7] worked out at 0.5 µg/mL (≈ 1.03 µM).

As to `C[C@H]1COc2c(N3CCN(C)CC3)c(F)cc3c(=O)c(C(=O)O)cn1c23.C[C@H]1COc2c(N3CCN(C)CC3)c(F)cc3c(=O)c(C(=O)O)cn1c23.O` [LEVOFLOXACIN], the MIC in series [1] is over 4 µg/mL; in series [8] it was 8 µg/mL; in series [9], 64 µg/mL; in [10] it was 32 µg/mL; in [11], 4 µg/mL; in [12], at least 32 µg/mL. The MIC is 0.125 µg/mL in series [3]; 4 µg/mL in series [13]; 0.5 µg/mL in series [4]; 2 µg/mL in series [14]; 16 µg/mL in series [5]; at most 0.03 µg/mL in [6]. The MIC in series [7] was found to be 0.25 µg/mL; in series [15], 16 µg/mL; in [16] it was 4 µg/mL; in series [17] it was 4 µg/mL.

On to `CNc1cc(F)cc2c1[nH]c1nc(Oc3cnc(C)nc3)nc(N3CC(=C(CN)C(C)C)C3)c12`, for which the MIC stood at 1 µg/mL (≈ 2.16 µM) in series [8]; 0.125 µg/mL (≈ 0.27 µM) in series [2]; 4 µg/mL (≈ 8.65 µM) in [9]; 0.5 µg/mL (≈ 1.08 µM) in series [10]; 4 µg/mL (≈ 8.65 µM) in series [11]; 2 µg/mL (≈ 4.32 µM) in series [12]. The MIC is under 0.008 µg/mL in series [3]; 0.5 µg/mL (≈ 1.08 µM) in series [13]; 1 µg/mL (≈ 2.16 µM) in series [4]; 2 µg/mL (≈ 4.32 µM) in series [14]; 0.03 µg/mL (≈ 0.0649 µM) in [6]; under 0.008 µg/mL in [7]. For the same compound, the results for the MIC in series [15], in [16] and in series [17] were 2 µg/mL (≈ 4.32 µM), 0.5 µg/mL (≈ 1.08 µM) and 0.5 µg/mL (≈ 1.08 µM), respectively. Moreover, the half-life at 0.1 µM in [18] stood at 17.8 min; in [20] it was 38 min. Further, the values for the Fh at 1 h, 0.1 µM in series [19] and in series [22] were 27.3% and 26.2%, respectively. Also, the inhibition at 2 min, 40 µM in [21] was found to be 26.5%. In addition, the CLH stood at 55.2 mL/min/g in [23] and 118.3 mL/min/g in [25]. Besides, in series [24], the IC50 was over 40 µM.

Take `CNc1cc(F)cc2c1[nH]c1nc(Oc3cnc(C)nc3)nc(N3CC(=CCN)C3)c12`: the MIC was 0.25 µg/mL (≈ 0.595 µM) in series [1]; 8 µg/mL (≈ 19 µM) in series [2]; 0.25 µg/mL (≈ 0.595 µM) in [3]; at least 16 µg/mL in series [4]; 0.5 µg/mL (≈ 1.19 µM) in series [5]; 0.5 µg/mL (≈ 1.19 µM) in series [6]. Moreover, the MIC in [7] is 0.5 µg/mL (≈ 1.19 µM).

As to `CCC(CN)=C1CN(c2nc(Sc3ccc(Br)cn3)nc3[nH]c4c(NC)cc(F)cc4c23)C1`, the MIC is 0.25 µg/mL (≈ 0.473 µM) in [1]; over 2 µg/mL in [2]; 0.25 µg/mL (≈ 0.473 µM) in series [3]; over 16 µg/mL in series [4]; 0.5 µg/mL (≈ 0.946 µM) in series [5]; over 1 µg/mL in series [6]. Besides, in series [7], the MIC worked out at 1 µg/mL (≈ 1.89 µM).

For the compound `CNc1cc(F)cc2c1[nH]c1nc(Oc3cnc(C)nc3)nc(N3CCC(=C(C)CN)CC3)c12`, the MIC in series [1] is under 0.008 µg/mL; in series [2], 2 µg/mL (≈ 4.32 µM); in [3] it was 0.03 µg/mL (≈ 0.0649 µM); in [4] it was over 8 µg/mL; in series [5], 0.125 µg/mL (≈ 0.27 µM); in series [6], 0.25 µg/mL (≈ 0.541 µM). Also, the MIC in [7] was determined as 0.125 µg/mL (≈ 0.27 µM).
